Measured values of several laboratories.
Organism: Mycobacterium tuberculosis
Observed: microbial growth

SMILES | test | system | conditions | MIC
CCc1cc(=O)c2c(OCC(O)CN3CCC(C)CC3)c3ccoc3c(OC)c2o1 (stereo not shown) | resazurin | H37RV | 21 days | 32 µg/mL
FC(F)Oc1ccc(CCNc2cc(-c3ccccn3)nc3nncn23)cc1 |  | H37RV |  | 1.1 µM
CCOC(=O)c1c(-c2ccc(OC)cc2)oc2ccc(O)c(CN3CCN(Cc4cn(C[C@H]5O[C@H](O[C@H]6O[C@H](CO)[C@@H](O)[C@H](O)[C@H]6O)[C@H](O)[C@@H](O)[C@@H]5O)nn4)CC3)c12 |  | CDC1551 |  | 5.3 µM
CCc1cc(=O)c2c(OCC(O)CNC(C)(C)C)c3ccoc3c(OC)c2o1 (stereo not shown) | resazurin |  | 21 days | 32 µg/mL
CCc1nc2[nH]c(=O)n(O)c(=O)c2s1 |  |  |  | 46.4 µM
CCOc1cc(C=NNC(N)=S)ccc1OC(=O)CN1C(=O)CSC1=O | resazurin | H37RV |  | 0.63 µM
O=c1[nH]c2nc(-c3cccnc3)sc2c(=O)n1O |  |  |  | > 100 µM
Clc1ccc(CCNc2cc(-c3ccccn3)nc3nnc(C4CC4)n23)cc1 |  | H37RV | 5 days | 17 to 50 µM
CCc1cc(=O)c2c(OCC(O)CN3CCOCC3)c3ccoc3c(OC)c2o1 (stereo not shown) | resazurin |  | 21 days | 64 µg/mL
c1ccc(CCOc2cc(-c3ccccn3)nc3ncnn23)cc1 |  | H37RV |  | > 100 µM
CCc1cc(=O)c2c(O)c3ccoc3c(OC)c2o1 | resazurin | H37RV | 21 days | 512 µg/mL
O=c1[nH]c2nc(-c3ccccc3)sc2c(=O)n1O |  |  |  | 12.8 µM
NNC(=O)c1ccncc1 |  | H37RV |  | 0.62 µM
CO[C@H]1/C=C/O[C@@]2(C)Oc3c(C)c(O)c4c(O)c(c(/C=N/N5CCN(C)CC5)c(O)c4c3C2=O)NC(=O)/C(C)=C\C=C\[C@H](C)[C@H](O)[C@@H](C)[C@@H](O)[C@@H](C)[C@H](OC(C)=O)[C@@H]1C |  | H37RA |  | 0.01 µM
Cc1nc2[nH]c(=O)n(O)c(=O)c2s1 |  |  |  | 20.4 µM
C#CC[N+]1(CC)CCc2c(sc(NC(=O)c3c(F)c(F)c(F)c(F)c3F)c2C(=O)OCC)C1 (stereo not shown) |  | CDC1551 |  | 5.8 µM
[H]/N=C(/N)N[C@H]1[C@H](O)[C@@H](O)[C@H](O[C@@H]2O[C@@H](C)[C@](O)(C=O)[C@H]2O[C@@H]2O[C@@H](CO)[C@H](O)[C@@H](O)[C@@H]2NC)[C@@H](N/C(N)=N\[H])[C@@H]1O | resazurin | H37RV | 21 days | 0.25 µg/mL
CC[C@@H](CO)NCCN[C@@H](CC)CO | resazurin | H37RV | 5 days | 1 µg/mL
CC(CNc1cc(-c2ccccn2)nc2nncn12)c1ccccc1 (stereo not shown) |  | H37RV | 5 days | > 100 µM

SMILES | test | system | conditions | MIC
COc1cc(C=NNC(N)=S)ccc1OC(=O)CN1C(=O)CSC1=O | resazurin | H37RV |  | 5.23 µM
NNC(=O)c1ccncc1 | resazurin | H37RV | 7 days | 0.05 µg/mL
CCOC(=O)c1c(-c2ccc(OC)cc2)oc2ccc(OCc3cn(Cc4ccccc4)nn3)c(CN3CCCCC3)c12 |  | CDC1551 |  | 2.4 µM
CCCCCc1ccc(Nc2cc(-c3ccccn3)nc3nncn23)cc1 |  | H37RV |  | > 100 µM
O=c1[nH]c2ncsc2c(=O)n1O |  |  |  | 27.4 µM
NNC(=O)c1ccncc1 | resazurin | H37RV | 5 days | 0.03 µg/mL
CO[C@H]1/C=C/O[C@@]2(C)Oc3c(C)c(O)c4c(O)c(c(/C=N/N5CCN(C)CC5)c(O)c4c3C2=O)NC(=O)/C(C)=C\C=C\[C@H](C)[C@H](O)[C@@H](C)[C@@H](O)[C@@H](C)[C@H](OC(C)=O)[C@@H]1C | resazurin |  | 21 days | 64 µg/mL
Fc1cccc(CCOc2cc(-c3ccccn3)nc3ncnn23)c1 |  | H37RV |  | > 100 µM
NNC(=O)c1ccncc1 | resazurin | H37RV |  | 0.228 µM
Brc1ccc(CCNc2cc(-c3ccccn3)nc3nncn23)cc1 |  | H37RV |  | 1.1 µM
CO[C@H]1/C=C/O[C@@]2(C)Oc3c(C)c(O)c4c(O)c(c(/C=N/N5CCN(C)CC5)c(O)c4c3C2=O)NC(=O)/C(C)=C\C=C\[C@H](C)[C@H](O)[C@@H](C)[C@@H](O)[C@@H](C)[C@H](OC(C)=O)[C@@H]1C |  | H37RV |  | 0.06 µg/mL
CC[C@@H](CO)NCCN[C@@H](CC)CO | resazurin | H37RV |  | 2.45 µM
CCc1cc(=O)c2c(OCC(O)CN(CC)CC)c3ccoc3c(OC)c2o1 (stereo not shown) | resazurin |  | 21 days | 64 µg/mL
CC[C@@H](CO)NCCN[C@@H](CC)CO | resazurin | H37RV | 7 days | 1.56 µg/mL
CCc1cc(=O)c2c(OCC3CO3)c3ccoc3c(OC)c2o1 (stereo not shown) | resazurin |  | 21 days | 64 µg/mL
O=[N+]([O-])c1cn2c(n1)OC[C@@H](OCc1ccc(OC(F)(F)F)cc1)C2 |  | H37RV |  | 0.31 µM
NC(=S)NN=Cc1ccc(OC(=O)CN2C(=O)CSC2=O)cc1 | resazurin | H37RV |  | 2.84 µM
FC(F)(F)c1ccc(CCNc2cc(-c3ccccn3)nc3nnc(C4CC4)n23)cc1 |  | H37RV |  | 42 µM
